Screening results: PubChem, The Scripps Research Institute Molecular Screening Center
CHRM5 antagonist = blocks acetylcholine activation of human M5 receptor. P08912. CHO-hM5 cells, Fluo-8 calcium fluorescence, ACh EC80. inhibition, % at 3 µM. 0.59% of 360,000 active. AID 624040;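 active means inhibition above a per-plate cutoff, the mean of that plate's test compounds plus 3 SD, cut at about 27% in these data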;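 further: 0% = acetylcholine EC80 with DMSO and 100% = DMSO without agonist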
CHRM5 PAM = positive allosteric modulators of human muscarinic M5 receptor; P08912; activation, % at 3 µM; AID 624038; CHO-K1 hM5, Fluo-8 calcium, ACh EC20 PAM; 0% = ACh EC20, 100% = ACh EC100; 0.3% of 360,000 active;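 active means activation above the run cutoff, the mean activation of all test compounds plus 3 SD, cut at about 18% in these data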
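Measured by: Fluo-8 calcium fluorescence; material: human M5 receptor in CHO-K1 cells; schedule: Post-acetylcholine fluorescence recording 140 s; benchmarks: low control EC20 acetylcholine (0%), high control EC100 acetylcholine (100%); read-out: Max/basal fluorescence ratio as % of EC20–EC100 ACh window; compound: single dose, 3 µM nominal final test concentration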
M4 antag = blocks acetylcholine activation of human M4 receptor; AID 624125; CHO-hM4 cells, ACh EC80, Fluo-8 calcium fluorescence; 0.73% of 360,000 active; P08173; inhibition, % at 3 µM;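 active means inhibition above its plate's cutoff, the mean inhibition of sample wells plus 3 SD, cut at about 27% in these data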;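 further: 0% = acetylcholine EC80 with DMSO and 100% = DMSO without agonist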
Target sequence (P08173 whole entry, looked up): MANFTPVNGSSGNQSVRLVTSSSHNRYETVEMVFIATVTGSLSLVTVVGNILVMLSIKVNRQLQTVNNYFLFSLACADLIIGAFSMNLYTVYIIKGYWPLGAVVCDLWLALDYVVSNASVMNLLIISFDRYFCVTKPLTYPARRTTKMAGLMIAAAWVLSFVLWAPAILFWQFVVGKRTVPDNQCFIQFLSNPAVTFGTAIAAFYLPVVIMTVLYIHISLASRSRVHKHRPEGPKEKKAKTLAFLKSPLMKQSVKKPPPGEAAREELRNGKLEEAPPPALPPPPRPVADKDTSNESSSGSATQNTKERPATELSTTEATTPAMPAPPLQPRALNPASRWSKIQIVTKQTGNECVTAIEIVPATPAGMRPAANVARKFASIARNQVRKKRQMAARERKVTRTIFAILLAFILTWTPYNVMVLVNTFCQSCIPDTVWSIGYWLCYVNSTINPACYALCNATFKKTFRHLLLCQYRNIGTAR
CHRM4 agonist = agonists of human muscarinic M4 receptor (CHRM4). CHO-K1 hM4/Gqi5, Fluo-8 calcium fluorescence; vehicle 0%, full acetylcholine response 100%. AID 624127. activation, % at 3 µM. 0.14% of 360,000 active. P08173;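 active means activation above the run mean over all test wells plus 3 SD, cut at about 32% in these data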;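 further: peak over basal fluorescence ratio per well then scaled between controls; 0% = DMSO wells and 100% = acetylcholine at EC100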
CHRM5 agonist = CHRM5 agonism in calcium assay | 0.19% of 360,000 active | activation, % at 3 µM | AID 624037 | CHO-K1 hM5 cells, Fluo-8 calcium fluorescence; 0% DMSO wells, 100% maximal acetylcholine response | P08912;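 active means activation above the run's mean over test compounds plus 3 SD, cut at about 23% in these data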;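 further: signal is peak over basal fluorescence ratio across the kinetic read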
M4 PAM = potentiates acetylcholine response at human M4 receptor | CHO-K1 hM4/Gqi5, Fluo-8 calcium fluorescence, ACh EC20; 0% = ACh EC20, 100% = maximal ACh | activation, % at 3 µM | 0.4% of 360,000 active | AID 624126;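 active means activation above its plate's cutoff, the mean activation of sample wells plus 3 SD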
Numbers without * were called inactive. Hits are enriched below; roughly 1.8% of the tested compounds scored in any of these assays.

SMILES | CHRM5 antagonist | CHRM5 PAM | M4 antag | CHRM4 agonist | CHRM5 agonist | M4 PAM
Cc1ccc(NC2SC(=O)N(Cc3cccc(C(=O)O)c3)C2=O)cc1 (stereo not given) | -0.9 | 22.6* | -4.8 | 0.4 | -1.0 | 1.3
COc1ccccc1-c1nnc(Nc2nc3c(OC)cccc3s2)o1 | 24.4 | -3.4 | 34.5* | 3.2 | 0.8 | -6.0
CCCCCCCCN1C(=O)[C@H](CC(=O)N2CCN(C(=O)C3CC3)CC2)C[C@@]2(C(=O)OC)CCCCC=C12 | 3.6 | -4.0 | 1.8 | 2.9 | 1.3 | 0.7
COc1cc(-c2ccc(N3C(c4ccsc4)=Cc4ccc(F)cc4C3c3c[nH]c4ccc(C#N)cc34)cc2)cc(OC)c1OC (stereo not given) | -0.6 | -8.4 | -2.3 | 1.3 | 1.8 | 5.3
Cc1cccc(CN(C(=S)Nc2c(C)cccc2C)c2cccnc2)c1 | -6.2 | 18.2* | -12.2 | 1.6 | -13.0 | 11.1
Cc1c(Cl)c(=O)oc2cc(OCC(=O)NCc3cccs3)ccc12 | -27.8 | 21.4* | -8.3 | 2.9 | 0.5 | 1.5
Cc1ccc(NC(=O)CSCc2nc3c(nnn3Cc3ccc(F)cc3)c(=O)[nH]2)c(C)c1 | -13.6 | 20.9* | -8.1 | 1.5 | 6.1 | 8.6
CCc1nc2ccc(C(=O)NCCCn3ccnc3)cn2c1N(C)Cc1cc2ccccc2s1 | 3.3 | -6.5 | -0.7 | 7.9 | -1.8 | -8.5
c1ccc(-c2csc(Nc3ccccn3)n2)cc1 | -7.9 | 13.6 | 0.3 | -1.3 | 12.8 | 4.3
Fc1ccc(-n2nnnc2-c2cnc(-c3cccs3)nc2C(F)(F)F)cc1 | 47.1* | -23.1 | 48.2* | 14.0 | 1.9 | -19.9
COc1ccc(/C=C2\SC(=O)NC2=S)cc1OC | 11.9 | -18.1 | 20.3 | 32.9* | 11.1 | -28.1
COc1ccc(C(=O)NCc2ccc3c(c2)cc(C)n3C)cc1OC | 10.5 | 0.0 | -2.4 | 2.1 | 1.4 | 4.9
N#CC1C(=O)NC(=O)CC12CCCCC2 (stereo not given) | 8.5 | -5.2 | -12.1 | 1.9 | 2.7 | 7.3
Cc1cn([C@H]2C[C@H](O)[C@@H](CCC(=O)NCC(c3ccccc3)c3ccccc3)O2)c(=O)[nH]c1=O | -0.8 | -4.9 | 3.7 | 0.6 | -0.8 | -2.4
O=S1(=O)[C@H]2C[C@@H]3C=C[C@@]2(CN1Cc1ccc(F)cc1)O3 | 12.3 | 3.3 | 6.4 | 0.8 | -1.7 | 13.7
CCCOc1ccc(OC(=O)c2ccc(Br)o2)cc1 | -2.0 | -4.5 | 2.8 | 76.1* | 9.1 | 11.9
N=C1/C(=C/c2cccn2Cc2ccc(F)cc2)C(=O)N=C2SC=CN12 | 6.3 | -0.8 | -9.1 | 7.2 | -5.2 | -3.0
CC1(C(=O)NS(=O)(=O)c2ccc(Cl)s2)CCN1C(=O)C1(c2ccc(Cl)cc2)CC1 (stereo not given) | 1.8 | 0.1 | -5.5 | 0.2 | 0.0 | 3.6
CC(C)c1ccc(NC(=O)c2cc(S(=O)(=O)N3CCCCC3)c[nH]2)cc1 | -2.2 | -1.6 | 7.9 | 0.0 | 1.6 | -5.5
C(=C\c1ccccc1)/CN1CCN(C(c2cccc3ccccc23)c2nnnn2-c2ccc3c(c2)OCCO3)CC1 (stereo not given) | 12.2 | -21.8 | 0.6 | 0.7 | -4.3 | 5.4
O=C1CC(=C(c2ccccc2)c2ccccc2)C(=O)N1CCCCN1CCN(c2ccccc2)CC1 | 9.3 | -20.1 | 33.6* | -0.5 | -8.2 | -25.1
COc1ccccc1/C=C/C(=O)OCCN1C(=O)c2ccccc2C1=O | 9.2 | -5.5 | 78.8* | 9.1 | -2.9 | -19.6
N/C(=N\OC(=O)Nc1cccc(C(F)(F)F)c1)c1ccno1 | 27.0* | -17.4 | 10.0 | 7.2 | -0.1 | -7.3
CCC[N+]1(CC#CC(O)(c2ccccc2)C2CCCCC2)CCCCC1 (stereo not given) | 99.2* | -36.8 | 97.5* | 0.1 | -20.2 | -56.2
